Assay [1] concerns the target STE20-like serine/threonine-protein kinase (Homo sapiens, UniProt Q9H2G2). Briefly: Inhibition of SLK in human HeLa cells lysate at 2 uM pre incubated for 15 mins followed by ADP acyl phosphate probe addition and measured after 10 mins by LC-MS/MS analysis relative to control. Format: subcellular. To be noted: time 25.0 min.
The subject of assay [2] is HeLa. Description: Antiproliferative activity against human HeLa cells over expressing BMK1 assessed as reduction in cell viability at 5 uM after 48 hrs by MTT assay. Format: functional, cell-based. The essentials: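 HeLa cells were infected with empty adenovirus or adenovirus encoding dominant-negative BMK1(AEF). After 24 hr they were treated with or without 5 μM drug for 48 hr and read by MTT. % growth inhibition = (1 − MTT of group / MTT of Ad-EV-only cells) × 100. n = 3.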

Active and inactive are the calls of the source. The calls are words filed in the database; no cut-off is given here.

As a reminder, the inhibition is the relative decrease from the control value, in per cent. Higher therefore signals strong suppression.

Chain of STE20-like serine/threonine-protein kinase (Q9H2G2 whole entry, looked up): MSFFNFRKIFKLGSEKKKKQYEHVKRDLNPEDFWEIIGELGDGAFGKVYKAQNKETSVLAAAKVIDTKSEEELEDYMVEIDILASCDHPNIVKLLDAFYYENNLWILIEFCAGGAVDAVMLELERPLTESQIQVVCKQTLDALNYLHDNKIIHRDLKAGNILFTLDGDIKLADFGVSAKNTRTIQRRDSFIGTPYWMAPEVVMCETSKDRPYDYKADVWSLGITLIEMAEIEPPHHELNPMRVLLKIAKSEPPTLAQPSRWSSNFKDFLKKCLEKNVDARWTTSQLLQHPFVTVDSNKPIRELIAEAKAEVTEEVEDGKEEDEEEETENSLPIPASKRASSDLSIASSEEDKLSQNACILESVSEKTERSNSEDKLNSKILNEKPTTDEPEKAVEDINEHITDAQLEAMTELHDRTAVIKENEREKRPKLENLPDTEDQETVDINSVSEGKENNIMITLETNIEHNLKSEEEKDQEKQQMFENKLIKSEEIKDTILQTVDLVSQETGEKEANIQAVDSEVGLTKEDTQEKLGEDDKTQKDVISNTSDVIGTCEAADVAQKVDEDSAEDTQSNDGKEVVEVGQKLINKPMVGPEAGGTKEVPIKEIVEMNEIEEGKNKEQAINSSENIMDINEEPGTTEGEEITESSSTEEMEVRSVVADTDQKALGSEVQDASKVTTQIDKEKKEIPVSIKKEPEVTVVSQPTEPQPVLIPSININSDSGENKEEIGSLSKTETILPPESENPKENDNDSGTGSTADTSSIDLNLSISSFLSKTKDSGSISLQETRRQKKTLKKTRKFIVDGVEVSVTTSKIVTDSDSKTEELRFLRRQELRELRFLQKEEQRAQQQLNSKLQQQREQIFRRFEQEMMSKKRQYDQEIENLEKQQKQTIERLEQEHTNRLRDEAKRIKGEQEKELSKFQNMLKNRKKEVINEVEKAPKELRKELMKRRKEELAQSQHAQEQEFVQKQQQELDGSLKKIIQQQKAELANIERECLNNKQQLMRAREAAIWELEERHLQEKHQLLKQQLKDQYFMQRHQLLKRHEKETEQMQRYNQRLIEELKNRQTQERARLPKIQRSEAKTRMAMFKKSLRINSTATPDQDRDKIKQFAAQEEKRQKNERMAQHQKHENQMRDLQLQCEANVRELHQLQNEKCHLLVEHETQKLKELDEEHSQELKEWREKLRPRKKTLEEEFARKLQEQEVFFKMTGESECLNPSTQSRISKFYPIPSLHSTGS

With `CCOc1cc(N2CCC(O)CC2)ccc1Nc1ncc2c(n1)N(C)c1ccccc1C(=O)N2C`, the inhibition in assay [1] turned out to be 13.3%. Moreover, in assay [2], the outcome was Active.

For the origin of these results see ChEMBL document CHEMBL5661979, “Pharmacological inhibition of BMK1 suppresses tumor growth through promyelocytic leukemia protein” (Cancer Cell, 2010).
